Converted amounts (≈) assume the structure as drawn.
Legend:
[1] = Solubility of 10 mg compound in aqueous buffer at pH 7.3 and 37 degree Centigrade after 8.0 hr; format: physicochemical; settings: read-out: Concentration
Procedure, shortened: (§1)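 Crystalline compound (stated amount) was agitated in 1 mL phosphate-buffered saline (NaH2PO4/NaCl, pH 7.3) at 37 °C. At each time point samples were centrifuged 5 min at 14000 rpm. Supernatant was diluted in mobile phase and quantified by HPLC against standards. Concentrations were corrected for prodrug decomposition.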

[2] = Compound was evaluated for the octanol/water partition coefficient at 37 degree Celsius at 4.5 hour; format: physicochemical
Procedure, shortened: (§2)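 Dilute aqueous solutions were equilibrated with 1-octanol at 37 °C. At each sampling interval the tubes were centrifuged. Aliquots of the octanol layer, then of the water layer, were diluted into methanol and stored at -20 °C for analysis.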

[3] = system: Human alphaherpesvirus 1; assay: In vitro activity against herpes simplex virus type 1(strain 377) and the minimum inhibitory concentration was determined; format: functional
[4] = Compound was evaluated for the octanol/water partition coefficient at 37 degree Celsius at 3.0 hr; format: physicochemical; procedure, shortened: as §2
[5] = Solubility of 10 mg compound in aqueous buffer at pH 7.3 and 37 degree Celsius after 13.5 hr; format: physicochemical; settings: read-out: Concentration; procedure, shortened: as §1
[6] = system: Human alphaherpesvirus 1; assay: virus rating as the measure of the activity against herpes simplex virus type 1(strain 377); format: functional
[7] = Compound was evaluated for the octanol/water partition coefficient at 37 degree Celsius at 24.5 hour; format: physicochemical; procedure, shortened: as §2
[8] = Solubility of 10 mg compound in aqueous buffer at pH 7.3 and 37 degree Celsius after 4.0 hr; format: physicochemical; settings: read-out: Concentration; procedure, shortened: as §1
[9] = Compound was evaluated for the octanol/water partition coefficient at 37 degree Celsius at 10.5 hour; format: physicochemical; procedure, shortened: as §2
[10] = Solubility of 20 mg compound in aqueous buffer at pH 7.3 and 37 degree Centigrade after 8.0 hr; format: physicochemical; settings: read-out: Concentration; procedure, shortened: as §1
[11] = Compound was evaluated for the octanol/water partition coefficient at 37 degree Celsius at 1.0hr; format: physicochemical; settings: 1 h; procedure, shortened: as §2
[12] = Solubility of 20 mg compound in aqueous buffer at pH 7.3 and 37 degree Celsius after 4.0 hr; format: physicochemical; settings: read-out: Concentration; procedure, shortened: as §1
[13] = Solubility of 20 mg compound in aqueous buffer at pH 7.3 and 37 degree Celsius after 13.5 hr; format: physicochemical; settings: read-out: Concentration; procedure, shortened: as §1
[14] = Solubility of 150 mg compound in aqueous buffer at pH 7.3 and 37 degree Celsius after 8.0 hr; format: physicochemical; settings: read-out: Concentration; procedure, shortened: as §1
[15] = Solubility of 150 mg compound in aqueous buffer at pH 7.3 and 37 degree Celsius after 4.0 hr; format: physicochemical; settings: read-out: Concentration; procedure, shortened: as §1
[16] = system: Human alphaherpesvirus 1; assay: Compound was evaluated for its activity against herpes simplex virus type 1(strain 377) and the minimum inhibitory concentration was determined; format: functional

solubility at 8 h [1] [µg/mL] | Partition coefficient [2] | MIC50 [3] [µg/mL] | Partition coefficient [4] | solubility at 13.5 h [5] [µg/mL] | Partition coefficient [7] | solubility at 4 h [8] [µg/mL] | Partition coefficient [9] | solubility at 8 h [10] [mg/mL] | Partition coefficient [11] | solubility at 4 h [12] [mg/mL] | solubility at 13.5 h [13] [mg/mL] | solubility at 8 h [14] [mg/mL] | solubility at 4 h [15] [mg/mL] | MIC50 [16] [µg/mL] | Compound | VR [6]
3540 (≈ 10.5 mM) | 0.969 | 71.9 (≈ 0.213 mM) | 0.911 | 3310 (≈ 9.81 mM) | 0.975 | 3380 (≈ 10 mM) |  |  |  |  |  |  |  |  | CCCC(=O)O[C@H]1C(n2cnc3c(N)ncnc32)O[C@H](CO)[C@@H]1O (some centres undefined) | 1.5
 | 2.2 | 56.8 (≈ 0.162 mM) | 2.5 |  | 2.8 |  | 3 | 10.8 (≈ 30.7 mM) | 2.5 | 9.28 (≈ 26.4 mM) | 11 (≈ 31.3 mM) |  |  |  | CCCCC(=O)O[C@H]1C(n2cnc3c(N)ncnc32)O[C@H](CO)[C@@H]1O (some centres undefined) | 2.6
 | 0.318 | 29.3 (≈ 0.0906 mM) | 0.359 |  | 0.329 |  | 0.335 | 11 (≈ 34 mM) | 0.336 | 11.1 (≈ 34.3 mM) | 13 (≈ 40.2 mM) |  |  |  | CCC(=O)O[C@H]1C(n2cnc3c(N)ncnc32)O[C@H](CO)[C@@H]1O (some centres undefined) | 1.9
 | 0.118 | 26.2 (≈ 0.0847 mM) | 0.134 |  | 0.122 |  | 0.127 |  | 0.149 |  |  | 93.6 (≈ 303 mM) | 93.6 (≈ 303 mM) |  | CC(=O)O[C@H]1C(n2cnc3c(N)ncnc32)O[C@H](CO)[C@@H]1O (some centres undefined) | 2.3
 |  |  |  |  |  |  |  |  |  |  |  |  |  | 9.5 (≈ 0.0355 mM) | Nc1ncnc2c1ncn2[C@@H]1O[C@H](CO)[C@@H](O)[C@@H]1O [VIDARABINE] | 2

Source: ChEMBL document CHEMBL1122785, “Synthesis and evaluation of a series of 2'-O-acyl derivatives of 9-beta-D-arabinofuranosyladenine as antiherpes agents” (J Med Chem, 1984)
